Assay results taken from ChEMBL document CHEMBL2146385, “Synthesis and antiviral evaluation of bis(POM) prodrugs of (E)-[4'-phosphono-but-2'-en-1'-yl]purine nucleosides” (Eur J Med Chem, 2012).
Activity calls are given as the source filed them. No cut-off for these calls is given here.

Legend:
Punta Toro virus = test: Antiviral activity against Punta Toro virus infected in african green monkey Vero assessed as inhibition of virus-induced cytopathicity after 3 days; assay type: functional, organism-based
Outline: (§1)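 Confluent cell monolayers infected with 100 CCID50 of virus in the presence of test compound at 100, 20,... μM. Cytopathicity was scored once it was complete in untreated infected controls.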

Influenza A virus [1] = test: Antiviral activity against Influenza A virus H1N1 infected in MDCK assessed as inhibition of virus-induced cytopathicity after 3 days; assay type: functional, organism-based
Felid alphaherpesvirus 1 = test: Antiviral activity against Feline herpesvirus infected in CRFK cells assessed as inhibition of virus-induced cytopathicity after 3 days; assay type: functional, organism-based; conditions: Felid alphaherpesvirus 1, CRFK, 72 h
Coxsackievirus B4 = test: Antiviral activity against Coxsackievirus B4 infected in human HeLa assessed as inhibition of virus-induced cytopathicity after 3 days; assay type: functional, organism-based; outline: as §1
Human alphaherpesvirus 1 [2] = test: Antiviral activity against acyclovir-resistant thymidine kinase deficient HSV1 KOS infected in HEL assessed as inhibition of virus-induced cytopathicity after 3 days; assay type: functional, organism-based; conditions: Human alphaherpesvirus 1, KOS, 72 h
Influenza A virus [3] = test: Antiviral activity against Influenza A virus H3N2 infected in MDCK assessed as inhibition of virus-induced cytopathicity after 3 days; assay type: functional, organism-based
Human alphaherpesvirus 2 = test: Antiviral activity against HSV2 G infected in HEL assessed as inhibition of virus-induced cytopathicity after 3 days; assay type: functional, organism-based; conditions: Human alphaherpesvirus 2, strain G, 72 h; outline: as §1
[4] = system: Vesicular stomatitis virus; test: Antiviral activity against Vesicular stomatitis virus infected in MDCK assessed as inhibition of virus-induced cytopathicity after 3 days; assay type: functional, organism-based
Human alphaherpesvirus 3 [5] = test: Antiviral activity against VZV OKA expressing thymidine kinase infected in HEL cells assessed as inhibition of virus-induced cytopathogenicity after 3 days; assay type: functional, cell-based; conditions: Human alphaherpesvirus 3, strain Oka vaccine, 72 h
[6] = Cytotoxicity against HEL assessed as minimum compound concentration causes microscopically detectable alteration of cell morphology after 3 days; assay type: cell-based; conditions: human, HEL cells
Human alphaherpesvirus 3 [7] = test: Antiviral activity against thymidine kinase-deficient VZV 07/1 infected in human HEL cells assessed as reduction of virus-induced cytopathogenicity after 3 days; assay type: functional, organism-based; conditions: Human alphaherpesvirus 3, 07/1, HEL, 72 h
Human respirovirus 3 = test: Antiviral activity against Parainfluenza-3 virus infected in african green monkey Vero assessed as inhibition of virus-induced cytopathicity after 3 days; assay type: functional, organism-based; outline: as §1
Human alphaherpesvirus 1 [8] = test: Antiviral activity against HSV1 KOS infected in HEL assessed as inhibition of virus-induced cytopathicity after 3 days; assay type: functional, organism-based; conditions: Human alphaherpesvirus 1, KOS, 72 h
[9] = system: Mammalian orthoreovirus 1; test: Antiviral activity against Reovirus-1 infected in african green monkey Vero assessed as inhibition of virus-induced cytopathicity after 3 days; assay type: functional, organism-based; outline: as §1
[10] = Cytotoxicity against HEL after 3 days; assay type: cell-based; conditions: human, HEL cells
Outline: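 HEL cells were seeded at 5×10^3 cells/well and allowed to grow for 24 h, then given medium with varying compound concentrations. After 3 days at 37 °C, cells were counted with a Coulter counter.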

Influenza B virus = test: Antiviral activity against Influenza B virus infected in MDCK assessed as inhibition of virus-induced cytopathicity after 3 days; assay type: functional, organism-based
[11] = system: Vesicular stomatitis virus; test: Antiviral activity against Vesicular stomatitis virus infected in human HeLa assessed as inhibition of virus-induced cytopathicity after 3 days; assay type: functional, organism-based
[12] = Cytotoxicity against CRFK cells after 3 days; assay type: cell-based, Felis catus; conditions: cat
Sindbis virus = test: Antiviral activity against Sindbis virus infected in african green monkey Vero assessed as inhibition of virus-induced cytopathicity after 3 days; assay type: functional, organism-based; outline: as §1
[13] = system: Respiratory syncytial virus; test: Antiviral activity against Respiratory syncytial virus infected in human HeLa assessed as inhibition of virus-induced cytopathicity after 3 days; assay type: functional, organism-based; outline: as §1
Vaccinia virus = test: Antiviral activity against Vaccinia virus infected in HEL assessed as inhibition of virus-induced cytopathicity after 3 days; assay type: functional, organism-based; conditions: Orthopoxvirus vaccinia, 72 h

Row | Compound | Activity (Punta Toro virus) | Activity (Influenza A virus [1]) | EC50 (Felid alphaherpesvirus 1) | Activity (Coxsackievirus B4) | EC50 (Human alphaherpesvirus 1 [2]) | Activity (Influenza A virus [3]) | EC50 (Human alphaherpesvirus 2) | Activity [4] | EC50 (Human alphaherpesvirus 3 [5]) | MCC at 72 h [6] | EC50 (Human alphaherpesvirus 3 [7]) | Activity (Human respirovirus 3) | EC50 (Human alphaherpesvirus 1 [8]) | Activity [9] | CC50 at 72 h [10] | Activity (Influenza B virus) | Activity [11] | Activity (Sindbis virus) | Activity [13] | EC50 (Vaccinia virus) | other results
1 | CC(C)(C)C(=O)OCOP(=O)(C/C=C/Cn1cnc2c(=O)[nH]c(N)nc21)OCOC(=O)C(C)(C)C | inactive | inactive | 11 µM | inactive | 5.8 µM | inactive | 7.8 µM | inactive | 1.05 µM | > 100 µM | 0.8 µM | inactive | 3.9 µM | inactive | 4.1 µM | inactive | inactive | inactive | inactive | 100 µM | CC50 at 72 h [12]: > 100 µM
2 | Nc1nc2c(ncn2COC(CO)CO)c(=O)[nH]1 [GANCICLOVIR] | – | – | 1.2 µM | – | – | – | – | – | – | – | – | – | – | – | – | – | – | – | – | – | CC50 at 72 h [12]: > 100 µM
3 | CC(C)c1ccc(Nc2ncnc3c2ncn3C/C=C/CP(=O)(OCOC(=O)C(C)(C)C)OCOC(=O)C(C)(C)C)cc1 | inactive | inactive | – | inactive | > 100 µM | inactive | > 100 µM | inactive | > 20 µM | 100 µM | > 20 µM | inactive | > 100 µM | inactive | 32.3 µM | inactive | inactive | inactive | inactive | > 100 µM | –
4 | CC(C)(C)C(=O)OCOP(=O)(C/C=C/Cn1cnc2c(NC3CCCCC3)ncnc21)OCOC(=O)C(C)(C)C | inactive | inactive | – | inactive | > 100 µM | inactive | > 100 µM | inactive | 20 µM | 100 µM | > 20 µM | inactive | > 100 µM | inactive | 11.4 µM | inactive | inactive | inactive | inactive | > 100 µM | –
5 | CC(C)(C)C(=O)OCOP(=O)(C/C=C/Cn1cnc2c(NC3CC3)ncnc21)OCOC(=O)C(C)(C)C | inactive | inactive | – | inactive | > 100 µM | inactive | > 100 µM | inactive | 55.7 µM | > 100 µM | 47.2 µM | inactive | > 100 µM | inactive | 39.6 µM | inactive | inactive | inactive | inactive | > 100 µM | –
6 | CC(C)(C)C(=O)OCOP(=O)(C/C=C/Cn1cnc2c(Cl)ncnc21)OCOC(=O)C(C)(C)C | inactive | inactive | – | inactive | > 20 µM | inactive | > 20 µM | inactive | > 20 µM | 100 µM | > 20 µM | inactive | > 20 µM | inactive | 10.5 µM | inactive | inactive | inactive | inactive | > 20 µM | –
